Among the data in ChEMBL document CHEMBL1149894, “Glycosidic constituents of the tubers of Gymnadenia conopsea” (J Nat Prod, 2008) are Activity values, retold here.

Active and inactive are the calls of the source. The rule behind the calls is not given here.

Series [1] has as its target T1, Acetylcholinesterase (Rattus norvegicus) (UniProt P37136).
T1 sequence (whole entry): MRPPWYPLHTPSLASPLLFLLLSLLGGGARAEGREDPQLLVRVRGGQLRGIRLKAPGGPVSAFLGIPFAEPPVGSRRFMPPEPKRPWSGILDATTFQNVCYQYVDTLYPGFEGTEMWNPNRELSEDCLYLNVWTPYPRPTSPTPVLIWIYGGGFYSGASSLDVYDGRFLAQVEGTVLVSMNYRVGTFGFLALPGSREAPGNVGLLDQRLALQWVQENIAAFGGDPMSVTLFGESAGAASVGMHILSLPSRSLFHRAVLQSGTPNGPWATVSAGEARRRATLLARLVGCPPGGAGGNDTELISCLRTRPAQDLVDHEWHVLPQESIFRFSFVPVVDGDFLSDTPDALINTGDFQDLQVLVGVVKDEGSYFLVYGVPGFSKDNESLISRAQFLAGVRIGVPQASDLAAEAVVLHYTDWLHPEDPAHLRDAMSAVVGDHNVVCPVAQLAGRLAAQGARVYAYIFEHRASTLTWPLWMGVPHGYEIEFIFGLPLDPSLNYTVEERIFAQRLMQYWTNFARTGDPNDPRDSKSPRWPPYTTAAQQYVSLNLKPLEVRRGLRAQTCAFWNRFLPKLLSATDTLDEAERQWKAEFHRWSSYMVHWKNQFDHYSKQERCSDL
The series is described as follows: Inhibition of rat brain AChE at 10 uM by Ellman method. In outline: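 Source: fresh rat brain homogenised in 9 volumes of ice-cold PBS, incubated with each test compound separately. Activity measured spectrophotometrically at 25 °C by the Ellman method; test compounds at 10^-5 M; donepezil as positive control; read as percent inhibition.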

For series [2], the target named is T2, Amine oxidase [flavin-containing] B (Rattus norvegicus, UniProt P19643).
T2 sequence (P19643 whole entry): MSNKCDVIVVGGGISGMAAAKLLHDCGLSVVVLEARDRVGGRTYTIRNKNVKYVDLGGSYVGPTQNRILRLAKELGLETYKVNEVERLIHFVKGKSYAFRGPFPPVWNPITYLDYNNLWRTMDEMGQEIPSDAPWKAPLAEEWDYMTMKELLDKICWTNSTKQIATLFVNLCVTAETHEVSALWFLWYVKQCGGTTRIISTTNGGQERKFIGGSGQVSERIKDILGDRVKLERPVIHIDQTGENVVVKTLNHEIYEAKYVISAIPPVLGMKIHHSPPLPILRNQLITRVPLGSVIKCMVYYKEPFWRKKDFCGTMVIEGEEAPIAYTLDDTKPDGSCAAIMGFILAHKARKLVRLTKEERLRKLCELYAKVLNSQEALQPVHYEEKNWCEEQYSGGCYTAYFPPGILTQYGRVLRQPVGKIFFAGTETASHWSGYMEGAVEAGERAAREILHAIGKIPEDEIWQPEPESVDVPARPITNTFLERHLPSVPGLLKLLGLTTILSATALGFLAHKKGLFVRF
The series is described as follows: Inhibition of rat brain monoamine oxidase B at 10 uM. In outline: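 Fresh rat brain homogenized in 9-fold volume of ice-cold PBS and incubated separately with each compound at 10^-5 M. MAO-B activity was determined by quantifying the oxidation product of benzylamine substrate. Pargyline was the positive control. The value is reported as an inhibition rate.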

As for `CC(C)C[C@](O[C@@H]1O[C@H](CO)[C@@H](O)[C@H](O)[C@H]1O)(C(=O)OCc1ccc(O[C@@H]2O[C@H](CO)[C@@H](O)[C@H](O)[C@H]2O)cc1)[C@H](O)C(=O)OCc1ccc(O[C@@H]2O[C@H](CO)[C@@H](O)[C@H](O[C@@H]3O[C@H](CO)[C@@H](O)[C@H](O)[C@H]3O)[C@H]2O)cc1`, in series [1], the outcome was inactive. For the same molecule, the Activity result in series [2] was “Not Active”.

Consider `OCc1ccc(O[C@@H]2O[C@H](CO)[C@@H](O[C@H]3O[C@H](CO)[C@@H](O)[C@H](O)[C@H]3O)[C@H](O)[C@H]2O)cc1`, for which the outcome in series [1] was inactive. Further, the Activity entry in series [2] was “Not Active”.

In the case of `OCc1ccc(O[C@@H]2O[C@H](CO)[C@@H](O[C@@H]3O[C@H](CO)[C@@H](O)[C@H](O)[C@H]3O)[C@H](O)[C@H]2O)cc1`, the outcome in series [1] was inactive. In addition, the Activity entry in series [2] was “Not Active”.

As to `OCc1ccc(O[C@@H]2O[C@H](CO)[C@@H](O)[C@H](O[C@@H]3O[C@H](CO)[C@@H](O)[C@H](O)[C@H]3O)[C@H]2O)cc1`, in series [1], the result was inactive. For the same molecule, the Activity result in series [2] is given as “Not Active”.

Consider `CC(C)C[C@](O[C@@H]1O[C@H](CO)[C@@H](O)[C@H](O)[C@H]1O)(C(=O)OCc1ccc(O[C@@H]2O[C@H](CO)[C@@H](O)[C@H](O)[C@H]2O)cc1)C(O)C(=O)OCc1ccc(O[C@@H]2O[C@H](CO)[C@@H](O[C@H]3O[C@H](CO)[C@@H](O)[C@H](O)[C@H]3O)[C@H](O)[C@H]2O)cc1` (stereo partly drawn), for which the result in series [1] was inactive. Moreover, the Activity entry in series [2] is “Not Active”.

On to `CCOCc1ccc(O[C@@H]2O[C@H](CO)[C@@H](O)[C@H](O[C@@H]3O[C@H](CO)[C@@H](O)[C@H](O)[C@H]3O)[C@H]2O)cc1`, for which the outcome in series [1] was inactive. The Activity result in series [2] is given as “Not Active”.

With `CC(C)C[C@](O)(C(=O)OCc1ccc(O[C@@H]2O[C@H](CO)[C@@H](O)[C@H](O)[C@H]2O)cc1)[C@H](O)C(=O)OCc1ccc(O[C@@H]2O[C@H](CO[C@@H]3O[C@H](CO)[C@@H](O)[C@H](O)[C@H]3O)[C@@H](O)[C@H](O)[C@H]2O)cc1`, the outcome in series [1] was inactive. The Activity entry in series [2] is “Not Active”.

As to `COC(=O)[C@@H](O)[C@](O)(CC(C)C)C(=O)OCc1ccc(O[C@@H]2O[C@H](CO)[C@@H](O)[C@H](O)[C@H]2O)cc1`, in series [1], the outcome was inactive. The Activity entry in series [2] was “Not Active”.

For `CC(C)C[C@](CC(=O)OCc1ccc(O[C@@H]2O[C@H](CO)[C@@H](O)[C@H](O)[C@H]2O)cc1)(O[C@@H]1O[C@H](CO)[C@@H](O)[C@H](O)[C@H]1O)C(=O)O`, the result in series [1] was inactive. Further, the Activity result in series [2] was “Not Active”.
